Measured values taken from ChEMBL document CHEMBL1123757, “Selective thromboxane synthetase inhibitors and antihypertensive agents. New derivatives of 4-hydrazino-5H-pyridazino[4,5-b]indole, 4-hydrazinopyridazino[4,5-a]indole, and related compounds” (J Med Chem, 1987).

What was measured:
Homo sapiens [1] = species: Homo sapiens; experiment: In vitro inhibition of platelet aggregation induced by ADP-II (PRP incubated for 5 minutes at 37 degree C) at 10e-5 M; No significance; format: functional
Procedure, shortened: (§1)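 Human venous blood anticoagulated with 3.8% sodium citrate (1:9). PRP from centrifugation at 800 rpm for 10 min at room temperature. Count adjusted with PPP to […]. Compound in saline with 10% ethylene glycol is added to PRP and incubated at 37 °C before the agonist. Agonists: ADP 2×10^-5 M, AA 0.6 mM, PGH2 2.8 μM, adrenaline 0.6 μM. Born absorbance aggregometry; n = 5.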

Homo sapiens [2] = species: Homo sapiens; experiment: In vitro inhibition of platelet aggregation induced by […] (PRP incubated for 5 minutes at 37 degree C) at 10e-5 M; No significance; format: functional
Homo sapiens [3] = species: Homo sapiens; experiment: In vitro inhibition of platelet aggregation induced by ADP-II (PRP incubated for 60 minutes at 37 degree C) at 10e-5 M; format: functional; conditions: 1 h; procedure, shortened: as §1
Homo sapiens [4] = species: Homo sapiens; experiment: In vitro inhibition of platelet aggregation induced by AA (PRP incubated for 60 minutes at 37 degree C) at 10e-5 M; No significance; format: functional; procedure, shortened: as §1
Rattus norvegicus [5] = experiment: Antihypertensive activity in spontaneously hypertensive rats (SHR) measured by percentage fall in arterial pressure (AP) at 25 mg/kg administered intraperitoneally at 3 h; format: functional, Artery; conditions: route intraperitoneal
Procedure, shortened: (§2)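 Unanesthetized Okamoto-strain SHR, male and female, 8 weeks old, 300–350 g, systolic pressure ≥190 mmHg, heart rate 400–650 beats/min; five animals per dose. Given ip at 2.5 mL/kg, dissolved or suspended in normal saline or saline with 0.2% (carboxymethyl)cellulose and 1.0% Tween 80. Tail AP and CR recorded by mechanical transduction at set times; reported as percentage fall from control.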

Rattus norvegicus [6] = experiment: Antihypertensive activity in spontaneously hypertensive rats (SHR) measured by percentage fall in arterial pressure (AP) at 25 mg/kg administered intraperitoneally at 24 h;No significance; format: functional, organism-based; parameters: dose 25 mg/kg; conditions: Artery; procedure, shortened: as §2
Rattus norvegicus [7] = experiment: Antihypertensive activity in spontaneously hypertensive rats (SHR) measured by percentage fall in arterial pressure (AP) at 25 mg/kg administered intraperitoneally at 1 h; format: functional, Artery; conditions: route intraperitoneal; procedure, shortened: as §2
Rattus norvegicus [8] = experiment: Antihypertensive activity in spontaneously hypertensive rats (SHR) measured by percentage fall in cardiac rhythm (CR) at 25 mg/kg administered intraperitoneally at 24 h;No significance; format: functional, organism-based; parameters: dose 25 mg/kg; conditions: Heart; procedure, shortened: as §2
Rattus norvegicus [9] = experiment: Antihypertensive activity in spontaneously hypertensive rats (SHR) measured by percentage fall in arterial pressure (AP) at 25 mg/kg administered intraperitoneally at 5 h;No significance; format: functional, organism-based; parameters: dose 25 mg/kg; conditions: Artery; procedure, shortened: as §2
Rattus norvegicus [10] = experiment: Antihypertensive activity in spontaneously hypertensive rats (SHR) measured by percentage fall in cardiac rhythm (CR) at 25 mg/kg administered intraperitoneally at 5 h;No significance; format: functional, organism-based; parameters: dose 25 mg/kg; conditions: Heart
Procedure, shortened: (§3)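 Conscious SHR (Okamoto strain), 8 weeks old, male and female, 300–350 g, systolic BP ≥190 mmHg, CR 400–650 beats/min. Given ip or po at 2.5 mL/kg in normal saline or saline with 0.2% (carboxymethyl)cellulose and 1.0% Tween 80. Tail AP and CR recorded by mechanical transduction at 1, 3, 5 and 24 h, five animals per dose. Effect expressed as % fall versus control.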

Rattus norvegicus [11] = experiment: Antihypertensive activity in spontaneously hypertensive rats (SHR) measured by percentage fall in cardiac rhythm (CR) at 25 mg/kg administered intraperitoneally at 3 h;No significance; format: functional, organism-based; parameters: dose 25 mg/kg; conditions: Heart; procedure, shortened: as §3
Rattus norvegicus [12] = experiment: Antihypertensive activity in spontaneously hypertensive rats (SHR) measured by percentage fall in cardiac rhythm (CR) at 25 mg/kg administered intraperitoneally at 1 h;No significance; format: functional, organism-based; parameters: dose 25 mg/kg; conditions: Heart; procedure, shortened: as §2
Rattus norvegicus [13] = experiment: Antihypertensive activity in spontaneously hypertensive rats (SHR) measured by percentage fall in arterial pressure (AP) at 25 mg/kg administered intraperitoneally at 1 h;No significance; format: functional, organism-based; parameters: dose 25 mg/kg; conditions: Artery; procedure, shortened: as §2
Rattus norvegicus [14] = experiment: Antihypertensive activity in spontaneously hypertensive rats (SHR) measured by percentage fall in arterial pressure (AP) at 25 mg/kg administered intraperitoneally at 3 h;No significance; format: functional, organism-based; parameters: dose 25 mg/kg; conditions: Artery; procedure, shortened: as §2
Rattus norvegicus [15] = experiment: Antihypertensive activity in spontaneously hypertensive rats (SHR) measured by percentage fall in cardiac rhythm (CR) at 25 mg/kg administered intraperitoneally at 3 h; format: functional, Heart; conditions: route intraperitoneal; procedure, shortened: as §2
Rattus norvegicus [16] = experiment: Antihypertensive activity in spontaneously hypertensive rats (SHR) measured by percentage fall in cardiac rhythm (CR) at 25 mg/kg administered intraperitoneally at 24 h; format: functional, Heart; conditions: route intraperitoneal; procedure, shortened: as §2
Rattus norvegicus [17] = experiment: Antihypertensive activity in spontaneously hypertensive rats (SHR) measured by percentage fall in arterial pressure (AP) at 25 mg/kg administered intraperitoneally at 5 h; format: functional, Artery; conditions: route intraperitoneal; procedure, shortened: as §2

SMILES	inhibition (Homo sapiens [1])	inhibition (Homo sapiens [2])	inhibition at 10 µM (Homo sapiens [3])	inhibition (Homo sapiens [4])	Decrease in AP (Rattus norvegicus [5])	Decrease in AP (Rattus norvegicus [6])	Decrease in AP (Rattus norvegicus [7])	Decrease in CR (Rattus norvegicus [8])	Decrease in AP (Rattus norvegicus [9])	Decrease in CR (Rattus norvegicus [10])	Decrease in CR (Rattus norvegicus [11])	Decrease in CR (Rattus norvegicus [12])	Decrease in AP (Rattus norvegicus [13])	Decrease in AP (Rattus norvegicus [14])	Decrease in CR (Rattus norvegicus [15])	Decrease in CR (Rattus norvegicus [16])	Decrease in AP (Rattus norvegicus [17])
COc1ccc2c(c1)cc1c(O)nncn12	No significant values	No significant values	100%	No significant values	–	–	–	–	–	–	–	–	–	–	–	–	–
CCOc1ccc2[nH]c3c(S)nncc3c2c1	–	–	–	–	5%	No significant values	10%	No significant values	No significant values	No significant values	No significant values	No significant values	–	–	–	–	–
COc1ccc2c(c1)cc1c(NN)nncn12	–	No significant values	–	No significant values	–	No significant values	–	No significant values	No significant values	No significant values	No significant values	No significant values	No significant values	No significant values	–	–	–
COc1ccc2[nH]c3c(N/N=C\c4ccccc4)nncc3c2c1	–	–	–	–	6%	–	–	–	–	–	–	–	–	–	-20%	-13%	8%
